Test results reported in ChEMBL document CHEMBL1123390, “3-Hydroxy-3-methylglutaryl-coenzyme A reductase inhibitors. 3. 7-(3,5-Disubstituted [1,1'-biphenyl]-2-yl)-3,5-dihydroxy-6-heptenoic acids and their lactone derivatives” (J Med Chem, 1986).

What was measured:
[1] = target: T1, 3-hydroxy-3-methylglutaryl-coenzyme A reductase (Rattus norvegicus) (UniProt P51639); experiment: Inhibitory potency against purified rat liver HMG-CoA reductase relative to compactin
T1 sequence (whole entry): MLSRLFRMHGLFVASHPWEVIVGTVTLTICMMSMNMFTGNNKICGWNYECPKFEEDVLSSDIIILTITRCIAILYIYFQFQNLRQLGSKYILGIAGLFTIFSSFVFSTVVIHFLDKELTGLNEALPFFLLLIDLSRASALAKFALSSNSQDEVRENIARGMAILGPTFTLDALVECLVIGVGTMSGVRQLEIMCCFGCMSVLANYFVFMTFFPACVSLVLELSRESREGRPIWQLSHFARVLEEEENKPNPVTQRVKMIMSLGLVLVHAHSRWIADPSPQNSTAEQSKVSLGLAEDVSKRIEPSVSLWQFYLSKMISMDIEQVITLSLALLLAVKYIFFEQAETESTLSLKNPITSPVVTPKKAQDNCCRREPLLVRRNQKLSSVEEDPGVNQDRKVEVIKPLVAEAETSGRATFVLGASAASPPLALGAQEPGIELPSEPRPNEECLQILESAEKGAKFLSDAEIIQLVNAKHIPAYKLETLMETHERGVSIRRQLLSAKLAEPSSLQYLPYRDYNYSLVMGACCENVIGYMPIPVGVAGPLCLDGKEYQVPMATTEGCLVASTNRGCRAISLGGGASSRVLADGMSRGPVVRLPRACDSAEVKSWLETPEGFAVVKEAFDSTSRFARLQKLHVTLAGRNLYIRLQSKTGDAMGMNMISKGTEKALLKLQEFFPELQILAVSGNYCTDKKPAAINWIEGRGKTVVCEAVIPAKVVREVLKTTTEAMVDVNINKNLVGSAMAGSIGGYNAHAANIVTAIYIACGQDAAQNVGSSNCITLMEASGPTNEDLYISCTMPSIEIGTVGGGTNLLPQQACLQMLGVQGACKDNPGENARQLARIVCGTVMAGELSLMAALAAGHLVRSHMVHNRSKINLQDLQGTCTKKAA

[2] = target: T2, 3-hydroxy-3-methylglutaryl-coenzyme A reductase (Rattus norvegicus, UniProt P51639); experiment: Inhibition of solubilized partially purified rat liver HMG-CoA reductase
T2 sequence (P51639 whole entry): T1 sequence (whole entry)
Summary of the method: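 Enzyme inhibition was tested at four or five test-compound concentrations, and percentage inhibition was plotted against concentration. IC50 came from a straight line fitted to these points by least squares. The full protocol is given in part 1 of the series.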

| Structure (SMILES) | Relative potency [1] | IC50 [2] |
| --- | --- | --- |
| Cc1ccccc1-c1cc(Cl)cc(Cl)c1/C=C/[C@@H]1C[C@@H](O)CC(=O)O1 | 3.2 | 370 nM |
| Cc1cc(C)c(/C=C/[C@@H]2C[C@@H](O)CC(=O)O2)c(-c2ccc(F)c(C)c2)c1 (stereo in doubt; 110) [listing 1 of 2 here] | – | 7 nM |
| Cc1cc(-c2cccc(Cl)c2/C=C/[C@@H]2C[C@@H](O)CC(=O)O2)ccc1F | 40 | 30 nM |
| O=C1C[C@H](O)CC(CCc2c(Cl)cc(Cl)cc2Cc2ccccc2)O1 (some centres undefined) | 4.3 | 530 nM |
| Cc1cc(Cl)c(/C=C/[C@@H]2C[C@@H](O)CC(=O)O2)c(-c2ccc(F)c(C)c2)c1 | 92 | 13 nM |
| Cc1cc(-c2cc(Cl)cc(C)c2/C=C/[C@@H]2C[C@@H](O)CC(=O)O2)ccc1F | 233 | 6 nM |
| O=C1C[C@H](O)CC(CCc2c(Cl)cc(Cl)cc2-c2ccccc2)O1 (some centres undefined) | 18 | 100 nM |
| O=C1C[C@H](O)C[C@@H](/C=C/c2c(Cl)cc(Cl)cc2-c2cc(Cl)cc(Cl)c2)O1 | 78 | 37 nM |
| CCc1cccc(-c2cc(Cl)cc(Cl)c2/C=C/[C@@H]2C[C@@H](O)CC(=O)O2)c1 | 30 | 44 nM |
| Cc1cc(C)c(/C=C/[C@@H]2C[C@@H](O)CC(=O)O2)c(-c2ccc(Cl)c(Cl)c2)c1 | 175 | 8 nM |
| Cc1cc(C)c(/C=C/[C@@H]2C[C@@H](O)CC(=O)O2)c(-c2ccc(F)c(CO)c2)c1 | 26.5 | 49 nM |
| Cc1cc(C)c(/C=C/[C@@H]2C[C@@H](O)CC(=O)O2)c(-c2ccc(F)c(C)c2)c1 (stereo in doubt; 110 (+)) [listing 1 of 2 here] | – | 7.6 nM |
| Cc1cc(C)c(CCC2C[C@@H](O)CC(=O)O2)c(-c2ccc(F)c(C)c2)c1 (some centres undefined) | 45 | 22 nM |
| Cc1cc(C)cc(-c2cc(C)cc(C)c2/C=C/[C@@H]2C[C@@H](O)CC(=O)O2)c1 | 80 | 15 nM |
| Cc1cc(C)cc(-c2cc(Cl)cc(Cl)c2/C=C/[C@@H]2C[C@@H](O)CC(=O)O2)c1 | 115 | 13 nM |
| O=C1C[C@H](O)CC(CCc2ccccc2-c2ccccc2)O1 (some centres undefined) | 0.44 | 44000 nM |
| Cc1ccc(C)c(-c2ccc(Cl)c(Cl)c2)c1/C=C/[C@@H]1C[C@@H](O)CC(=O)O1 | 123 | 13 nM |
| O=C1C[C@H](O)C[C@@H](/C=C/c2ccc(Cl)cc2Cl)O1 | 0.06 | – |
| Cc1cc(C)c(/C=C/[C@@H]2C[C@@H](O)CC(=O)O2)c(/C=C/c2ccc(Cl)cc2)c1 | 2.4 | 630 nM |
| O=C1C[C@H](O)C[C@@H](/C=C/c2c(Cl)cc(Cl)cc2CCc2ccccc2)O1 | 2.8 | 430 nM |
| Cc1cc(C)c(/C=C/[C@@H]2C[C@@H](O)CC(=O)O2)c(-c2ccc(F)c(C)c2)c1 (stereo in doubt; 110(-)) [listing 1 of 2 here] | – | 7300 nM |
| O=C1C[C@H](O)C[C@@H](/C=C/c2ccccc2-c2ccccc2)O1 | 0.63 | – |
| Cc1cc(C)c(/C=C/[C@@H]2C[C@@H](O)CC(=O)O2)c(-c2ccc(F)c(C)c2)c1 (stereo in doubt; 110(-)) [listing 2 of 2 here] | 0.18 | – |
| Cc1cc(C)c(/C=C/[C@@H]2C[C@@H](O)CC(=O)O2)c(-c2ccc(F)c(C)c2)c1 (stereo in doubt; 110 (+)) [listing 2 of 2 here] | 289 | – |
| Cc1cc(C)c(/C=C/[C@@H]2C[C@@H](O)CC(=O)O2)c(-c2ccc(F)c(C)c2)c1 (stereo in doubt; 110) [listing 2 of 2 here] | 171 | – |
| Cc1cc(C)c(/C=C/[C@@H]2C[C@@H](O)CC(=O)O2)c(-c2cc(C)c(F)c(C)c2)c1 | 150 | 10 nM |

Next, values leading:

| Relative potency [1] | IC50 [2] | Structure (SMILES) |
| --- | --- | --- |
| 100 | 29 nM | Cc1cc(-c2cc(Cl)cc(Cl)c2/C=C/[C@@H]2C[C@@H](O)CC(=O)O2)ccc1F |
| – | 5 nM | O=C1C[C@H](O)C[C@@H](/C=C/c2c(Cl)cc(Cl)cc2-c2ccc(F)cc2)O1 (stereo in doubt; 100(+)h) [listing 1 of 2 here] |
| 280 | – | O=C1C[C@H](O)C[C@@H](/C=C/c2c(Cl)cc(Cl)cc2-c2ccc(F)cc2)O1 (stereo in doubt; 100(+)h) [listing 2 of 2 here] |
| 96 | 13 nM | Cc1cc(C)c(/C=C/[C@@H]2C[C@@H](O)CC(=O)O2)c(-c2ccc(F)cc2)c1 |
| 33 | 36 nM | Cc1cc(F)ccc1-c1cc(Cl)cc(Cl)c1/C=C/[C@@H]1C[C@@H](O)CC(=O)O1 |
| 2.6 | 470 nM | COc1ccc(-c2cc(Cl)cc(Cl)c2/C=C/[C@@H]2C[C@@H](O)CC(=O)O2)cc1 |
| 38.6 | 70 nM | O=C1C[C@H](O)C[C@@H](/C=C/c2c(Cl)cc(Cl)cc2-c2cccc(F)c2)O1 |
| – | 260 nM | O=C1C[C@H](O)C[C@@H](/C=C/c2c(Cl)cc(Cl)cc2-c2ccc(F)cc2)O1 (stereo in doubt; 100(i)i) [listing 1 of 2 here] |
| 58 | 36 nM | O=C1C[C@H](O)C[C@@H](/C=C/c2c(Cl)cc(Cl)cc2-c2ccc(Cl)cc2)O1 |
| 11 | 190 nM | Cc1ccc(-c2cc(Cl)cc(Cl)c2/C=C/[C@@H]2C[C@@H](O)CC(=O)O2)cc1 |
| – | 24 nM | O=C1C[C@H](O)C[C@@H](/C=C/c2c(Cl)cc(Cl)cc2-c2ccc(F)cc2)O1 (stereo in doubt; 100) [listing 1 of 2 here] |
| 116 | 25 nM | O=C1C[C@H](O)C[C@@H](/C=C/c2c(Cl)cc(Cl)cc2-c2ccc(Cl)c(Cl)c2)O1 |
| 100 | – | O=C1C[C@H](O)C[C@@H](/C=C/c2c(Cl)cc(Cl)cc2-c2ccc(F)cc2)O1 (stereo in doubt; 100) [listing 2 of 2 here] |
| 94 | 16 nM | Cc1cccc(-c2cc(Cl)cc(Cl)c2/C=C/[C@@H]2C[C@@H](O)CC(=O)O2)c1 |
| 3.5 | 860 nM | O=C1C[C@H](O)C[C@@H](/C=C/c2c(F)cc(F)cc2-c2ccc(F)cc2)O1 |
| 26 | 80 nM | O=C1C[C@H](O)C[C@@H](/C=C/c2c(Cl)cc(Cl)cc2-c2ccccc2)O1 |
| 26 | 50 nM | COc1cccc(-c2cc(Cl)cc(Cl)c2/C=C/[C@@H]2C[C@@H](O)CC(=O)O2)c1 |
| 5 | – | O=C1C[C@H](O)C[C@@H](/C=C/c2c(Cl)cc(Cl)cc2-c2ccc(F)cc2)O1 (stereo in doubt; 100(i)i) [listing 2 of 2 here] |
